ChEMBL document CHEMBL4819096, “Antibacterial activity of noscapine analogs” (Bioorg Med Chem Lett, 2021)
Activity calls are given as the source filed them.

Tests used:
Escherichia coli [1] = test: Antibacterial activity against Escherichia coli assessed as inhibition of bacterial growth measured after 16 to 20 hrs by two-fold serial microbroth dilution method; format: functional; conditions: time 16-20 hrs
Procedure, shortened: (§1)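 Broth microdilution in LB and M9 medium. Inoculum adjusted to about 5 × 10⁵ cells/ml. Compound diluted twofold serially in microplate wells, then plates covered and incubated at 37 °C with shaking. Growth read as OD600. MIC taken as the lowest concentration giving no growth after 16–20 h.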

HEK293 [2] = test: Induction of cell cycle arrest in human HEK293 cells assessed as increase in accumulation of apoptotic cells at sub G1 phase at 71 uM measured after 48 hrs by propidium iodide staining based flow cytometry; conditions: hek293, 48 h
Procedure, shortened: (§2)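 Cell-cycle profiling of HEK293 cells treated with compound or vehicle (0.1% DMSO). Cells harvested (400 × g, 5 min) and fixed in ice-cold 70% ethanol for 24 h at −20 °C. Washed in PBS, treated with RNase A (0.5 mg/ml, 5 min, room temperature), then stained with propidium iodide (50 µg/ml, 30 min). DNA content read by flow cytometry on a linear scale. At least duplicate; mean ± S.E.M.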

[3] = Cytotoxicity against human HEK293 cells assessed as reduction in cell viability measured after 28 hrs by PrestoBlue reagent based fluorescence analysis
Procedure, shortened: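 HEK293 cells seeded at 25*10³ per well in DMEM with 10% FBS, 2 mM L-Glu and 50 µg/ml gentamicin. Cells held 24 h at 37 °C, 5% CO2 before compound was added (final DMSO 0.1%), then incubated 28 h. Viability read by PrestoBlue fluorescence at 590 nm, expressed relative to 0.1% DMSO control (100%). CC50 derived by curve fitting.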

Escherichia coli [4] = test: Antibacterial activity against ampicillin/cefotaxime/tetracycline/ceftriaxone-resistant Escherichia coli mx7 assessed as inhibition of bacterial growth measured after 16 to 20 hrs by two-fold serial microbroth dilution method; format: functional, organism-based; conditions: time 16-20 hrs
Procedure, shortened: (§3)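 Broth microdilution MIC in LB and M9 medium. Inoculum adjusted to about 5 × 10⁵ cells/ml. Compound serially diluted twofold. Plates covered and incubated at 37 °C with shaking. OD600 read; MIC taken as the lowest concentration giving no growth after 16–20 h.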

Enterobacter cloacae = test: Antibacterial activity against ampicillin/cefotaxime/tetracycline/ceftriaxone-resistant Enterobacter cloacae O3 assessed as inhibition of bacterial growth measured after 16 to 20 hrs by two-fold serial microbroth dilution method; format: functional, organism-based; conditions: time 16-20 hrs; procedure, shortened: as §3
Morganella morganii = test: Antibacterial activity against Morganella morganii R36 assessed as inhibition of bacterial growth measured after 16 to 20 hrs by two-fold serial microbroth dilution method; format: functional, organism-based; conditions: time 16-20 hrs; procedure, shortened: as §1
Pseudomonas aeruginosa [5] = test: Antibacterial activity against Pseudomonas aeruginosa R42 assessed as inhibition of bacterial growth measured after 16 to 20 hrs by two-fold serial microbroth dilution method; format: functional, organism-based; conditions: time 16-20 hrs; procedure, shortened: as §1
Klebsiella pneumoniae = test: Antibacterial activity against ampicillin/fosfomycin-resistant Klebsiella pneumonia 181210171-2 assessed as inhibition of bacterial growth measured after 16 to 20 hrs by two-fold serial microbroth dilution method; format: functional, organism-based; conditions: time 16-20 hrs; procedure, shortened: as §3
Enterobacter = test: Antibacterial activity against Enterobacter sp. O54 assessed as inhibition of bacterial growth measured after 16 to 20 hrs by two-fold serial microbroth dilution method; format: functional, organism-based; conditions: time 16-20 hrs; procedure, shortened: as §1
Proteus sp. = test: Antibacterial activity against ampicillin/cefotaxime/tetracycline/ceftriaxone/fosfomycin-resistant Proteus sp. O14 assessed as inhibition of bacterial growth measured after 16 to 20 hrs by two-fold serial microbroth dilution method; format: functional, organism-based; conditions: time 16-20 hrs; procedure, shortened: as §3
Citrobacter koseri = test: Antibacterial activity against Citrobacter koseri R38 assessed as inhibition of bacterial growth measured after 16 to 20 hrs by two-fold serial microbroth dilution method; format: functional, organism-based; conditions: time 16-20 hrs; procedure, shortened: as §1
Pseudomonas aeruginosa [6] = test: Antibacterial activity against ampicillin/cefotaxime-resistant Pseudomonas aeruginosa ATCC 27853 assessed as inhibition of bacterial growth measured after 16 to 20 hrs by two-fold serial microbroth dilution method; format: functional, organism-based; conditions: time 16-20 hrs; procedure, shortened: as §3
Hafnia alvei = test: Antibacterial activity against Ampicillin resistant Hafnia alvei O31 assessed as inhibition of bacterial growth measured after 16 to 20 hrs by two-fold serial microbroth dilution method; format: functional, organism-based; conditions: time 16-20 hrs; procedure, shortened: as §3
Proteus vulgaris = test: Antibacterial activity against Proteus vulgaris O41 assessed as inhibition of bacterial growth measured after 16 to 20 hrs by two-fold serial microbroth dilution method; format: functional, organism-based; conditions: time 16-20 hrs; procedure, shortened: as §1
Candida albicans = test: Antibacterial activity against ampicillin/cefotaxime/tetracycline/ceftriaxone/fosfomycin-resistant Candida albicans 181210169-1 assessed as inhibition of fungal growth measured after 16 to 20 hrs by two-fold serial microbroth dilution method; format: functional, organism-based; conditions: time 16-20 hrs; procedure, shortened: as §3
Klebsiella aerogenes = test: Antibacterial activity against Enterobacter aerogenes R41 assessed as inhibition of bacterial growth measured after 16 to 20 hrs by two-fold serial microbroth dilution method; format: functional, organism-based; conditions: time 16-20 hrs; procedure, shortened: as §1
Klebsiella oxytoca = test: Antibacterial activity against Klebsiella oxytoca R48 assessed as inhibition of bacterial growth measured after 16 to 20 hrs by two-fold serial microbroth dilution method; format: functional, organism-based; conditions: time 16-20 hrs; procedure, shortened: as §1
Staphylococcus aureus = test: Antibacterial activity against Fosfomycin resistant Staphylococcus aureus ATCC USA 206 assessed as inhibition of bacterial growth measured after 16 to 20 hrs by two-fold serial microbroth dilution method; format: functional, organism-based; conditions: time 16-20 hrs; procedure, shortened: as §3
Bacillus subtilis = test: Antibacterial activity against Bacillus subtilis 3HM assessed as inhibition of bacterial growth measured after 16 to 20 hrs by two-fold serial microbroth dilution method; format: functional, organism-based; conditions: time 16-20 hrs; procedure, shortened: as §1
HEK293 [7] = test: Induction of cell cycle arrest in human HEK293 cells assessed as increase in accumulation of cells at S phase at 71 uM after 24 hrs by propidium iodide staining based flow cytometry; conditions: hek293, 24 h; procedure, shortened: as §2
Escherichia coli [8] = test: Antibacterial activity against Escherichia coli ATCC25922 assessed as inhibition of bacterial growth measured after 16 to 20 hrs by two-fold serial microbroth dilution method; format: functional, organism-based; conditions: ATCC 25922, time 16-20 hrs; procedure, shortened: as §1
Aeromonas = test: Antibacterial activity against Aeromonas sp. O9 assessed as inhibition of bacterial growth measured after 16 to 20 hrs by two-fold serial microbroth dilution method; format: functional, organism-based; conditions: time 16-20 hrs; procedure, shortened: as §1
[9] = Selectivity index, ratio of CC50 for human HEK293 cells to MIC for antibacterial activity against Escherichia coli; format: toxicity; conditions: read-out: Selectivity Index

CCn1c(O)c(C(=O)CC2c3c(cc4c(c3OC)OCO4)CCN2C)c(=O)n(CC)c1=S (stereo not drawn)
active: Activity (Staphylococcus aureus) | Activity (Bacillus subtilis)
inactive: Activity (Escherichia coli [4]) | Activity (Enterobacter cloacae) | Activity (Morganella morganii) | Activity (Pseudomonas aeruginosa [5]) | Activity (Klebsiella pneumoniae) | Activity (Enterobacter) | Activity (Proteus sp.) | Activity (Citrobacter koseri) | Activity (Pseudomonas aeruginosa [6]) | Activity (Hafnia alvei) | Activity (Proteus vulgaris) | Activity (Candida albicans) | Activity (Klebsiella aerogenes) | Activity (Klebsiella oxytoca) | Activity (Escherichia coli [8]) | Activity (Aeromonas)
5.5: selectivity ratio [9]
71 µM: CC50 at 28 h [3]
13.5 µM: MIC (Escherichia coli [1])
Toxic: Activity (HEK293 [2]) | Activity (HEK293 [7])
